In the library only some 4.2% were active in any assay of this set; here they are far more common.
AHR activator: activates the human aryl hydrocarbon receptor. P35869. AHR-responsive luciferase reporter cells, luminescence. activation, % at 5 µM. actives 2.5% (n = 320,000); in the data active = activation above about 47%;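 note: 0% = vehicle wells and 100% = reference agonist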
HDAC3 inh: human HDAC3 inhibition; O15379; recombinant HDAC3, fluorogenic peptide/trypsin coupled, fluorescence; inhibition, % at 8.3 µM; actives 0.15% (n = 320,000); AID 2718; in the data active = inhibition above about 26%, passing the limit was not always enough; inconclusive = no clear call, values can overlap the other calls
Target sequence (O15379 whole entry, looked up): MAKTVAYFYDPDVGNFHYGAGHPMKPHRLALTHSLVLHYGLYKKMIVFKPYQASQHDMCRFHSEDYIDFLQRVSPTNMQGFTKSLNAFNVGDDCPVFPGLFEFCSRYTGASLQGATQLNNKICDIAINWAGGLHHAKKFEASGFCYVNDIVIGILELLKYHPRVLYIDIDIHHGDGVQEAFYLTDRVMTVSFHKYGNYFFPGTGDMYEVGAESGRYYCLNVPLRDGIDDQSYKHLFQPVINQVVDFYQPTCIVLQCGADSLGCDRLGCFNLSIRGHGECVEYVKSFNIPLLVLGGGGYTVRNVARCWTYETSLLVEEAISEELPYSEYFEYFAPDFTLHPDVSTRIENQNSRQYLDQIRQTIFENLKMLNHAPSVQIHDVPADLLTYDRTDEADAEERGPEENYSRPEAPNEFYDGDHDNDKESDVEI
FXN GAA850 act: frataxin GAA850 promoter activation | HEK293 lucGAA850 FXN promoter luciferase reporter, 24 h; percent of 10 µM SAHA response | activation, % at 6 µM | actives 0.56% (n = 360,000) | AID 540364;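 active = activation above the average of all compounds screened plus 3 SD, cutoff fixed separately per campaign, cut at about 7.5% in these data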;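 note: 0% = DMSO wells and 100% = 10 µM SAHA wells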
M18AAP inhibitor: blocks P. falciparum M18 aspartyl aminopeptidase | recombinant PfM18AAP, H-Glu-NHMec fluorogenic cleavage | inhibition, % at 7.35 µM | actives 1.2% (n = 290,000) | AID 1822;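 active = inhibition above the campaign mean inhibition over all tested compounds plus 3 SD, cut at about 28% in these data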;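 note: 0% = plate median of test compound wells and 100% = 2 mM ZnCl2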
CTSL1 counter: blocks F. hepatica cathepsin L1 in PFM18AAP counter-screen | inhibition, % at 5.96 µM | actives 0.49% (n = 300,000) | AID 1906 | recombinant F. hepatica cathepsin L1, Z-Leu-Arg-MCA fluorescence;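 active = inhibition above the mean of all tested compounds plus 3 SD, set per screening campaign, cut at about 17% in these data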;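 note: 0% = plate median of test compound wells and 100% = 1 µM Z-Phe-Ala-diazomethylketone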
SENP1 FRET inh: blocks the human SENP1 SUMO protease catalytic domain; recombinant SENP1 catalytic domain, CyPet-SUMO1-YPet FRET cleavage; inhibition, % at 10 µM; actives 0.21% (n = 360,000); AID 624204;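 active = inhibition at least 30% at 10 µM, raw YFP signal under a set limit, fluorescence ratio 0.5 to 1.5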;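 note: 0% = enzyme with DMSO and 100% = no enzyme wells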
Target sequence (Q9P0U3 419-644 limits assumed): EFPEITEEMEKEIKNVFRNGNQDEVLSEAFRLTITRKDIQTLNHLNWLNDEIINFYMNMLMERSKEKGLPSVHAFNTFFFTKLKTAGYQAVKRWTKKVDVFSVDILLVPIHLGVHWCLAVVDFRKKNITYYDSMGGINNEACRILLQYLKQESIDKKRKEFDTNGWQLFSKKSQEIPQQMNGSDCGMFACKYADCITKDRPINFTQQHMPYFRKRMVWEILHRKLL
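system = hSENP1 catalytic domain, recombinant | reagent = SFCypet-SUMO1-SFYpet substrate at 25 nM | doses = one dose per compound, 10 µM, 0.5% DMSO | incubation = enzyme reaction for 50 min at room temperature, dark | measured by = FRET, CFP and YFP emission | controls = no-enzyme low, enzyme-DMSO high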
Numbers without * were called inactive; ? = inconclusive; / = no result given.

SMILES	AHR activator	HDAC3 inh	FXN GAA850 act	M18AAP inhibitor	CTSL1 counter	SENP1 FRET inh
COc1ccc(C(=O)NN2CCCCC2)cc1OC	30.6	2.2	-0.4	-8.9	1.2	1.2
Cc1[nH]nc(Nc2ccc(Br)cc2)c1[N+](=O)[O-]	125.1*	5.9	6.0	-14.2	-1.9	0.4
COc1cc(NC(=S)Nc2ccccn2)c(OC)cc1Cl	58.5*	?	4.6	5.5	-1.2	2.2
CSc1nc(-c2ccco2)nn1C(=O)c1ccccc1	-1.6	97.1*	0.4	-2.4	0.6	2.7
O=C1C=C(c2cccc(CO)c2)C[C@@H](c2ccc3c(c2)OCO3)C1	73.4*	-4.4	2.2	/	/	1.2
CC[C@]12c3[nH]c4ccccc4c3CCN1C(=O)C(CC(=O)NCc1ccc(OC)c(OC)c1)C[C@@H]2C(=O)N1CCN(C(=O)C2CC2)CC1 (stereo partly specified)	0.1	-4.5	-1.6	/	/	0.2
CCOc1ccc(-c2nc(N)ncc2Oc2cccc(OC)c2)c(O)c1	8.6	27.1*	-1.9	5.2	1.7	-0.2
COc1ccc(C(=O)Nc2ccccc2C(=O)Nc2ccncc2)cc1	60.9*	1.6	3.2	2.2	0.4	-1.9
O=C(Nc1cccc(-c2nc3cccnc3s2)c1)c1ccc(Cl)nc1	67.7*	-2.7	2.7	-6.6	2.3	-0.9
COc1ccc(/C=N/Nc2ccc([N+](=O)[O-])cc2)cc1Cn1cc([N+](=O)[O-])cn1	69.4*	2.1	-1.1	11.3	1.8	-20.9
O=C(Sc1cccc2cccnc12)c1ccc(F)cc1	/	/	/	16.9	/	/
O=C(NNC(=O)c1ccccc1O)c1ccco1	27.3	7.6	-0.4	19.4	1.0	1.8
c1ccc(Nc2nc(CSc3ncn[nH]3)cs2)cc1	4.3	14.6	1.2	60.1*	35.0*	-2.1
O=C(N/N=C/c1ccccn1)c1cc(C2CC2)nc2ccccc12	7.8	-11.8	0.7	2.0	-0.6	-0.4
CN1C(=O)[C@H]2[C@@H](c3ccc(C(F)(F)F)cc3)N[C@]3(CCCN(CC4CCCCC4)C3=O)[C@H]2C1=O	/	/	-2.8	/	/	1.0
O=C(CCl)Nc1cccc(Oc2ccccc2)c1	1.1	2.2	-4.0	14.5	42.6*	-0.6
COc1ccc(Nc2nc(-c3cccs3)cs2)c(OC)c1	109.3*	2.2	5.7	7.9	3.6	8.1
COc1ccc(N(CC(=O)NCCc2ccc(OC)c(OC)c2)S(=O)(=O)c2c(C)noc2C)cc1	1.1	2.2	-0.1	3.8	0.1	0.1
COc1ccc(/C(C)=N/NC(=S)NCc2ccco2)cc1	62.7*	3.8	2.1	15.1	1.1	-1.5
COc1cc(NC(=O)c2ccccc2-c2ccccc2)cc(OC)c1	47.8*	3.9	-4.1	3.8	2.5	0.8
COc1cccc(/C(N)=N/OC(=O)Cc2ccccc2[N+](=O)[O-])c1	60.5*	-10.4	1.6	4.4	-1.6	3.0
CCCCCC(=O)Nc1nc(C)c(-c2csc(Nc3ccc(Cl)cc3)n2)s1	65.5*	14.1	-1.1	-4.2	-3.5	-12.2
Nc1ccc2c(c1)C(=O)CCC2	/	/	-1.0	/	/	-0.5
COc1cccc(/C=C/C(=O)OCC(=O)c2ccc(C)c(C)c2)c1OC	1.1	-7.3	0.0	/	/	2.2
CCOc1ccc(Nc2nc(C)cc(C)c2C#N)cc1	79.7*	-4.2	0.2	-0.6	-2.8	2.1
SMILES	AHR activator	HDAC3 inh	FXN GAA850 act	M18AAP inhibitor	CTSL1 counter	SENP1 FRET inh
O=C1c2ccccc2NC(c2ccc(-c3cccc(F)c3)o2)N1O (stereo unspecified)	47.4*	-0.3	2.4	/	/	-3.5
O=C(CCl)NC1CCCc2ccccc21 (stereo unspecified)	4.2	2.4	-6.1	6.2	26.8*	0.1
CC(C)c1ccc(CC(=O)N2CCC2(C)C(=O)NS(=O)(=O)c2cccc(OC(F)F)c2)cc1 (stereo unspecified)	/	/	-0.8	/	/	3.3
CCCc1c(C(=O)Nc2ccc(C(F)(F)F)cc2)cnn1-c1ccccc1	110.2*	-6.4	0.0	-3.0	6.3	1.4
CCOC(=O)[C@@H]1[C@H]2COc3ccccc3[C@H]2N2C(=O)N(c3cccc(Cl)c3)C(=O)[C@]12C	-0.5	-3.1	0.0	/	/	-2.0
CCOC(=O)C1=CCN(S(=O)(=O)c2ccc(Br)cc2)C1c1ccccc1 (stereo unspecified)	/	/	/	/	/	0.1
COc1ccc(-c2csc(-c3cc4ccccc4oc3=N)n2)cc1	49.9*	-3.4	3.2	0.5	0.6	-29.0
CCCCn1c(O)c(N=NC(=O)c2ccco2)c2ccccc21	76.2*	-0.6	3.0	0.9	7.1	3.6
Cn1nc(-c2ccc(Cl)cc2)c2cc(C(=O)NCCCN3CCOCC3)sc21	55.5*	-34.9	2.2	6.9	2.0	5.4
Cc1ccc(NC(=O)CSCC(=O)N(C)Cc2c(F)cccc2Cl)cc1	/	/	-0.5	/	/	-1.6
COc1ccccc1Nc1nc(NCCCN(C)C)nc(N)c1[N+](=O)[O-]	61.6*	9.6	-0.3	4.7	-2.4	-0.5
c1ccc(C2=NNC(=NC3CC3)SC2)cc1	5.6	1.9	-4.1	28.0	1.6	1.4
COc1ccc(-c2n[nH]c(=S)n2-c2ccc3c(c2)OCCO3)cc1	4.4	2.6	-0.1	30.3*	1.5	-0.9
O=C(N/N=C/c1c(O)ccc2ccccc12)c1ccc[n+](CCO)c1	22.3	8.1	2.3	6.3	19.8*	-9.1
CCNc1oc(-c2cccc3ccccc23)nc1C#N	2.7	-3.7	7.0	-5.3	9.0	-35.1
CS(=O)(=O)c1ccc(C(=O)NCC2(N3CCCCC3)CCCCC2)cc1	1.3	-2.2	0.4	-7.9	28.9*	0.4
CCCSc1nc(N)c(C#N)c(-c2ccc(C)cc2)c1C#N	5.4	19.1	0.8	3.3	12.9	0.2
COc1cccc(C(=O)Nc2ccc3[nH]ncc3c2)c1	52.1*	0.3	4.4	3.2	-0.4	0.0
Oc1ccc(/C=N/Nc2ccc3ccccc3c2)c(O)c1	60.9*	1.1	0.4	2.1	-2.2	-94.2
CCOc1ccccc1C(=O)NCC(=O)NNC(=O)c1cccs1	6.0	3.6	1.0	/	/	0.0
CCCCNc1c(-c2ccc(OC)c(Sc3ccc(OC)cc3)c2)nc2cnccn12	15.5	12.5	1.1	/	/	-29.3
Cc1cc(C(=O)NN)c2cc(Br)ccc2n1	0.1	7.6	-3.8	-7.2	-2.8	1.1
Cc1ccc(C)c(S(=O)(=O)N2CCN(C(=O)C3CCN(C(=O)c4ccc(F)cc4)CC3)CC2)c1	-0.8	-1.8	0.3	/	-0.5	1.7
O=C(COc1ccccc1)NNc1nc2c(F)cccc2s1	22.3	-2.0	0.0	14.2	0.9	-1.9

Bioassay records from PubChem.
